In ChEMBL document CHEMBL4513216, “Probing the Open Global Health Chemical Diversity Library for Multistage-Active Starting Points for Next-Generation Antimalarials” (ACS Infect Dis, 2020):

Assay: Toxicity liver stage against HepG2, at 10uM
Type: cell-based
Design: test concentration 10 uM, cell line HepG2-A16-CD81EGFP
Settings: human, HepG2-A16-CD81EGFP cells; read-out: INHIBITION
In short: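 Uninfected HepG2-A16-CD81EGFP cells, 3 × 10^3 per well, 1536-well, plated on prespotted compound at 10 μM final, parasite-free screening media added to match infected plates; puromycin 10 μM positive, DMSO 0.5% negative; run in parallel with 48 h PbLuc assay at 37 °C, 5% CO2; viability by CellTiter-Glo luminescence, normalized to controls.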

Point of comparison: `Cc1nncn1CCN1C(=O)CC2(CCCC2)CC1=O`, cytotoxicity at 10 µM -0.745%. Against it:
- CN(Cc1ccoc1)c1ccc(-c2nccn2C)nn1 — lower, -5.12%
- Cc1nc(C)n(CC2CCCN(CCC(=O)NC3CCCC3)C2)n1 (stereo unspecified) — lower, -6.73%
- Cn1cccc1C1CCCCCN1C(=O)c1ccc(NC2CC2)nc1 (stereo unspecified) — lower, -9.24%
- COCc1ncn2c1CN(S(=O)(=O)Cc1ccc(C)cc1)CC2 — higher, 0.854%
- COc1ccnc(NCc2ccccc2Cn2cccn2)n1 — lower, -0.81%
- Cc1cccc(CC2CCCN(C(=O)C3CCOCC3)C2)n1 (stereo unspecified) — higher, 2.16%
- Cn1cnc2c1C(COCc1ccccc1)N(Cc1ccncc1)CC2 (stereo unspecified) — lower, -1.99%
- Cc1ccc(=O)n(Cc2csc(N(C)C3CC3)n2)n1 — higher, 4.09%
- Cc1nnc(C2Cc3ccccc3CN2Cc2nc(C3CC3)no2)o1 (stereo unspecified) — lower, -13.1%
- Cc1ccc(N2CCC3(CCN(C(=O)c4ccsc4)C3)CC2)nn1 — higher, -0.0395%
- Cc1cc(C(F)(F)F)nn1C(C)C(=O)NN1CCOCC1 (stereo unspecified) — lower, -1.67%
- CC(C)CN1CCC2(CC1)CC(NS(C)(=O)=O)c1ccccc1O2 (stereo unspecified) — lower, -4.44%
- CN(CC1CCN(CCO)CC1)CC(O)c1ccc(F)c(F)c1 (stereo unspecified) — lower, -51.5%
- C=C(C)COCCNC(=O)Nc1cccc(Cn2nc(C)nc2C)c1 — higher, 7.64%
- CS(=O)(=O)CCCNC(=O)NC1CC(c2cccc(Cl)c2)C1 (stereo unspecified) — lower, -3.17%
- COc1ccccc1CC(=O)NS(=O)(=O)c1ccc(NC(C)=O)cc1 — lower, -2.18%
- CCC(CO)NC(=O)c1ccc2ccc(N(C)CC3CC3)n2c1 (stereo unspecified) — higher, 4.82%
- Cc1cc2ccccc2n1CCC(=O)NCCCc1nnc(N)s1 — higher, 19.6%
- CNS(=O)(=O)c1cccc(C(C)NCc2ccc(F)c(F)c2)c1 (stereo unspecified) — higher, 16.2%
- COc1ccc(C(CO)NC(=O)Nc2cccnc2)cc1 (stereo unspecified) — lower, -15.7%
- Cc1ccc(C(=O)NCCC2CCN(C)CC2)cc1N(C)S(C)(=O)=O — lower, -15.1%
- O=C([C@@H]1CCO[C@@H]2CCN(Cc3cccs3)C[C@H]21)N1CCCCO1 — higher, 5.77%
- Cc1cnc(CCNC(Cc2ccncc2)C(F)(F)F)s1 (stereo unspecified) — higher, 24.4%
- COc1c(C)cnc(CNC(=O)CCc2nc3ccccc3[nH]2)c1C — lower, -5.27%
- CN(C)c1nc2c(c(N3CCC(O)CC3)n1)CN(CC(C)(C)C)CC2 — higher, 7.5%
- c1ccc(CNc2ncc(CN3CC[C@@H]4CC[C@H](C3)N4)cn2)cc1 — lower, -3.8%
- Cc1ccsc1C(=O)N1CCc2ncc(Cn3cccn3)n2CC1 — lower, -108%
- Cn1cnc2c1C(COCC1CC1)CN(C(=O)c1cscn1)C2 (stereo unspecified) — higher, 0.922%
- O=C(CNC(=O)N1CCc2c([nH]c3ccc(Cl)cc23)C1)NCCCO — higher, 5.36%
- CN(Cc1nc2c(cnn2C)c(=O)[nH]1)Cc1ccco1 — lower, -8.11%
- O=C(NCc1cccnc1)NCC(O)c1cccc(C(F)(F)F)c1 (stereo unspecified) — lower, -2.64%
- OC(CNCCc1nnc2ccccn12)c1ccc(F)c(F)c1 (stereo unspecified) — higher, 2.52%
- CCCn1nccc1-c1cnc(CC2CCN(C(C)=O)C2)cn1 (stereo unspecified) — lower, -6.88%
- COc1ccccc1C1=NOC(CC2(C(=O)O)CCOCC2)C1 (stereo unspecified) — lower, -9.9%
- Cc1nc2c(c(NCc3ccccc3)n1)CCN(C(=O)C1CCC1)CC2 — higher, 14.3%
- COc1c(C2CCCN2CC(=O)Nc2cc(C)no2)c(C)nn1C (stereo unspecified) — lower, -2.77%
- CC(C)Cc1noc(C2CCCN(C(=O)CCc3cnn(C)c3)C2)n1 (stereo unspecified) — higher, 0.297%
- CN(C)CCN1CC(C(=O)N2CCC(c3nccn3C)CC2)CC1=O (stereo unspecified) — lower, -7.2%
- CC(C)NC(=O)N1CCC2(CC1)Cc1ccccc1CN(C)C2=O — higher, 5.55%
- CC(C)c1nnc(NCc2cc3n(n2)CCNC3)s1 — lower, -2.11%
- O=C(C1CC1)N1CCC2(CC1)OCCO2 — higher, 1.75%
- CN1CCN(C2COC3(CCN(Cc4cccs4)CC3)C2)CC1 (stereo unspecified) — lower, -84.5%
- CN1CCCN(C(=O)c2nc3c(o2)CN(C(=O)c2cccnc2)C3)CC1 — higher, 2.75%
- O=C(CS(=O)(=O)c1cccc[n+]1[O-])NC1CCCc2ccccc21 (stereo unspecified) — lower, -3.46%
- COc1ncccc1C(=O)N1CCCC(n2ccnc2C)C1 (stereo unspecified) — lower, -7.41%
- O=C1CCCN1CCN1CCCCC1Cn1cccn1 (stereo unspecified) — higher, 12.9%
- Cc1[nH]c2ccc(Cl)cc2c1CCNc1ncnc2c1CCNC2 — higher, 22.4%
- CC(Nc1ncnc2sccc12)c1cnn(C)c1 (stereo unspecified) — lower, -2.63%
- OC(CN1CCOCC1)c1ccc(OC(F)(F)F)cc1 (stereo unspecified) — lower, -9.36%
- CN1CCC(N(C)CCC(=O)N2CCC(Cc3ccc(F)cc3)CC2)C1 (stereo unspecified) — lower, -1.9%
- Cc1nnsc1C(=O)NCC1CCN(c2ccccn2)CC1 — higher, 11.9%
- Cc1ccc(CNC2(Cc3cc(-c4ccccn4)on3)COC2)o1 — higher, 8.91%
- Cc1ccc(C2CCCN(S(C)(=O)=O)C2)nc1 (stereo unspecified) — higher, 2.32%
- O=C(NCCc1nnc2n1CCC2)NCC1(c2ccccc2)CC1 — lower, -7.35%
- CCc1cn[nH]c1C1CCN(c2cc(C)c3cccc(OC)c3n2)CC1 — higher, 19%
- CN1CC[C@H](c2ccccc2)[C@@H]2[C@H]1CCCCN2C(=O)c1cnccn1 — lower, -2.5%
- Cc1ccc(C(=O)N2C[C@@H]3CCCO[C@@H]3[C@H](N3CCOCC3)C2)cn1 — lower, -3.4%
- NC(=O)CC1CCN(C(=O)NCCc2ccc(Cl)s2)CC1 — lower, -8.03%
- O=C(CCc1ccccn1)N1CCCC(n2cncn2)C1 (stereo unspecified) — lower, -15.5%
- CC(C(=O)N1CCCC1)N1CCC(c2nccn2Cc2cscn2)CC1 (stereo unspecified) — higher, 2.79%
- Cc1nonc1C(=O)N1CC[C@@]2(O)CCN(C3CCCCC3)C[C@H]2C1 — lower, -132%
- O=C(N1CCCC1)N1CCN(CC2CC2)c2ncccc2C1 — higher, 6.51%
- c1ccc(Oc2ccc(CNCC3CNc4ccnn4C3)cn2)cc1 (stereo unspecified) — lower, -15.6%
- Cn1ncc2c1C(COCC1CC1)CN(Cc1cccnc1)C2 (stereo unspecified) — higher, 11.4%
- CC(C)(C)CC(=O)N1[C@@H](c2ccco2)[C@@H](CO)C[C@]12CCCCNC2=O — higher, 0.122%
- CSc1ncc(CN(C)C(C)c2cccnc2)cn1 (stereo unspecified) — higher, 2.1%
- Cc1nsc(NC(=O)N2CCN(Cc3ccc(F)cc3)C(=O)C2)n1 — higher, 1.07%
- Cc1cnn(CC2CN(CC(=O)N(C)Cc3ccccc3)CCO2)c1 (stereo unspecified) — lower, -4.35%
- O=C(NCCn1ccnc1)C1(c2ccc3c(c2)OCCO3)CCCC1 — lower, -4.38%
- COc1cc(N2C[C@@H]3COC[C@]3(C(=O)NCc3ccccn3)C2)ncn1 — higher, 7.55%
- Cc1cc(CN(C)C(=O)C2CCC(=O)N(CC3CCCCC3)C2)n[nH]1 (stereo unspecified) — higher, 1.85%
- COCc1ncc(CN2CC[C@@](O)(COC)C(C)(C)C2)cn1 — lower, -2.79%
- CN(C)CC(C)(C)Cn1cnc(-c2ccccc2)c1-c1cccc(O)c1 — lower, -5.53%
- CCc1nc(C(=O)N2CCCC2)nn1-c1ccccc1Cl — lower, -3.17%
- COCC(=O)N1CCC2(CCN(Cc3ccc(C)cc3)CC2)CC1 — higher, 6.68%
- O=C(Cc1ccccn1)N1C[C@H]2CN(Cc3ccccn3)C[C@H]2C1 — lower, -108%
- O=C(C1CCOCC1)N1CCc2ncnc(-c3ccccc3)c2CC1 — lower, -6.09%
- CCOc1ccc(C(=O)Nc2ccn(CC)n2)cc1 — higher, 3.16%
- CCc1nc(C2CCCN2Cc2nnc(C3CCC3)o2)no1 (stereo unspecified) — higher, 1.48%
- Cc1nnc(NC(=O)NCCN(C(=O)OC(C)(C)C)C2CC2)s1 — higher, 5.53%
- NC(=O)Cc1ccc(OCc2noc(C(=O)N3CCCC3)n2)cc1 — lower, -13.6%
- CC(C)(O)CCc1cccc(C(=O)N2CCC[C@H]2CN2CCCC2)c1 — lower, -1.13%
- CCc1nnc2n1CCN(C(=O)c1ccc3c(c1)nnn3C)C2 — lower, -4.68%
- CN(c1ccc(F)c(F)c1)S(=O)(=O)c1cc(C(=O)O)cs1 — lower, -4.89%
- CCN1CCC(CNC(=O)Nc2cnn(CC(N)=O)c2)C1 (stereo unspecified) — higher, 1.1%
- COc1ccc(CN2CC(O)CN(C(=O)C3CCC3)CC2=O)cc1 (stereo unspecified) — lower, -12.8%
- Cc1csc(CN2CC[C@H]3C[C@H](C)O[C@@H]3C2)n1 — higher, 2.58%
- Cc1n[nH]c(C)c1NC(=O)CN1CCCC1Cn1cncn1 (stereo unspecified) — higher, 15.5%
- Cc1nonc1CN1CC[C@@](O)(C2CCOCC2)[C@H](C)C1 — higher, 7.31%
- COCCN1CCC(CNC(=O)c2ccnc(-n3ccnc3)c2)CC1 — lower, -1.63%
- CC(OCC(F)(F)F)C(=O)NCc1ccc(-n2cncn2)nc1 (stereo unspecified) — lower, -2.55%
- CO[C@@H]1CC[C@H]2[C@H]1OCCN2CCOCc1ccccc1 — lower, -114%
- COC(=O)[C@H](CCSC)NC(=O)Cc1c(C)nn(-c2ccccc2)c1C — lower, -1.65%
- CN(C)c1nccc(NCc2cc(-c3ccco3)n[nH]2)n1 — higher, 2.27%
- O=C(CCc1ccc2c(c1)OCO2)N1CCCCC1Cn1cccn1 (stereo unspecified) — lower, -17.2%
- Cc1nc[nH]c1C(=O)N1CCCC2(CN(C)C(=O)O2)C1 (stereo unspecified) — higher, 1.2%
- O=C(NCc1cccnc1)c1ccc2nccn2c1 — higher, 8.08%
- O=S(=O)(NCCCn1ccc2ccccc21)N1CCCCC1 — higher, 12.8%
- CCc1ccc(CNC(=O)NCc2nnc3n2CCC3)s1 — higher, 2.12%
- CCCc1nnc(NCCc2noc(C3CC3)n2)o1 — higher, 0.0902%
- Cc1noc(C)c1CNC(=O)N1CCC(CN2CCC(C)CC2)CC1 — higher, 6.62%
- Cc1noc(OCCOc2cccc(C#N)c2)n1 — higher, 0.63%
- O=C(NCCNc1ncccn1)C1CCN(C(=O)NC2CC2)CC1 — lower, -14.5%
- Cc1ccc(S(=O)(=O)NCC2(O)CCOc3ccccc32)s1 (stereo unspecified) — higher, 5.33%
- CN1CCOC(CNCC(=O)NCCc2ccc(F)cc2)C1 (stereo unspecified) — higher, 1.38%
- CCS(=O)(=O)c1ccc2oc([C@H]3CCN(Cc4ccccc4)C3)nc2c1 — higher, 4.03%
- Cc1csc(CNC(=O)NCC(C)Cn2nc(C)cc2C)n1 (stereo unspecified) — higher, 3.26%
- CCC1CN(C(=O)c2csc(-c3cnn(C)c3)n2)CCO1 (stereo unspecified) — lower, -23.2%
- COCCN1CCC2(CC1)CC(NC(=O)C(C)C)c1ccccc1O2 (stereo unspecified) — higher, 3.82%
- CC(C)Cc1ncc2c(n1)CN(c1cc(N)nc(N)n1)C2 — lower, -6.27%
